Measurements as given in ChEMBL document CHEMBL1789904, “Imaging of Plasmodium liver stages to drive next-generation antimalarial drug discovery” (Science, 2011).

System: Plasmodium yoelii
Assay: NOVARTIS: Antimalarial liver stage activity measured as reduction in Plasmodium yoelii schizont area in HepG2-A16-CD81 cells by immuno-fluorescence, and median schizont size at 10uM compound concentration
Type: functional, organism-based
Details: for IC50: Plasmodium yoelii, HepG2-A16-CD81
Procedure, shortened: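 Host and parasite nuclei stained with Hoechst 33342, parasites with αPyHSP70 antibody; 25 images per well by high-content imaging; median parasite (schizont) area measured by automated image analysis, ~50 schizonts per experiment, two or more independent experiments.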

SMILES	Schizont size	IC50
Clc1ncnc2ncn(Cc3ccccc3)c12	220.34 um	> 10 µM
O=[N+]([O-])c1ccc(N2CCCN(C(=S)Nc3ccc(F)cc3Br)CC2)nc1	120.24 um	4.62 µM
CCOC(=O)c1c(CSc2ccccc2)oc2cc(CN(C)C)c(O)c(Cl)c12	188.08 um	7.2 µM
COc1ccc(-c2c(C(F)(F)F)nn(C)c2NC(=O)Nc2ccc(F)cc2F)cc1	103.33 um	3.45 µM
COc1cc(C(=O)NCCc2ccccn2)ccc1OC1CCN(CC(c2ccccc2)c2ccccc2)CC1		1.28 µM
COc1ccc(C(c2ccc(N(C)C)cc2)c2ccc(N(C)C)cc2)cc1	172.95 um	> 10 µM
COc1cccc(NC(=O)Cn2c(C)c(C#N)c3ccccc32)c1	134.12 um	> 9.96 µM
CCc1ccccc1NC(C)=O	188.81 um	> 10 µM
O=C(O)Cn1cnc2nc3n(c2c1=O)CCC3	183.18 um	> 0.77 µM
OC(CNC1CCCCC1)Cn1c2ccccc2c2ccccc21 (stereo not drawn)	143.41 um	3.92 µM
CCOC(=O)C1(CC)CC(C)(C(=O)C[n+]2cccc(Br)c2)OC1=O.[Br-] (stereo not drawn)	178.59 um	> 10 µM
CCc1c(C#N)c(N)nc(SCC(=O)c2ccc(C)cc2)c1C#N	189.13 um	> 10 µM
CCN(c1ccccc1)S(=O)(=O)c1ccc(F)c(C(=O)Nc2c(C)cccc2C)c1	234.32 um	> 10 µM
O=C(c1cccc([N+](=O)[O-])c1)c1ccc(Cl)c(Cl)c1	108.65 um	3.81 µM
CCCCOc1ccc(C2C3CCCC=C3C(C#N)=C(N)C2(C#N)C#N)cc1 (stereo not drawn)	213.66 um	> 10 µM
COC(=O)C1=CNC=C(C(=O)OC)C1c1cc(OC)c(OC)c(OC)c1	216.47 um	> 10 µM
NC(Cc1ccccc1)C(=O)N1CCn2c(nc(-c3ccccc3)c2Nc2ccc3c(c2)OCO3)C1 (stereo not drawn)		0.00185 µM
CC1CC(N(C(=O)c2ccc(Cl)cc2Cl)c2ccccc2)c2ccccc2N1C(=O)c1ccc(Cl)cc1 (stereo not drawn)	110.64 um	3.64 µM
Cc1cccc(C)c1N(CC(=O)NCc1ccco1)S(C)(=O)=O	194.24 um	> 10 µM
CC(=O)N(C)C1=C(N2CCCC2)C(=O)c2ccccc2C1=O	123.79 um	4.95 µM

SMILES	Schizont size	IC50
Cc1nc2ccccc2c(=O)n1-c1ccc([N+](=O)[O-])cc1	246.01 um	> 10 µM
O=C(O)c1c[nH]c2cc(N3CCCCCC3)c(F)cc2c1=O	224.51 um	> 10 µM
COc1cccc(CNC(=O)C2CNCC2c2ccc(C(F)(F)F)cc2)c1 (stereo not drawn)		0.857 µM
Cc1ccc(OCC(=O)Nc2cccc(-c3nc4ncccc4o3)c2)cc1C	160.01 um	> 10 µM
COC(=O)c1ccc(C2C3=C(O)CC(c4ccco4)CC3=Nc3ccccc3N2C(=O)c2ccccc2)cc1 (stereo not drawn)	140.38 um	> 4.78 µM
N#CCSc1nc2ccccc2c2nc(CCc3c[nH]c4ccccc34)nn12	221.17 um	> 10 µM
Oc1c2c(nc3cc(-c4ccc(Br)cc4)nn13)CCCC2		0.499 µM
CC(c1nc2ccc(Cl)cc2c(=O)n1C)N1CCN(S(=O)(=O)c2cccc3ccccc23)CC1 (stereo not drawn)		0.0223 µM
Cc1ccc(S(=O)(=O)Nc2nc3n(n2)C(c2ccccc2)C=C(c2ccccc2)N3)cc1 (stereo not drawn)	198.42 um	> 10 µM
COc1ccc2[nH]c(SCC(=O)Nc3cccc(NC(=O)CSc4nc5cc(OC)ccc5[nH]4)n3)nc2c1	180.05 um	> 9.29 µM
O=C(C1CC1)N1CCc2cc(Br)cc(S(=O)(=O)N3CCCC3)c21	164.5 um	> 10 µM
Cc1c(C#N)c2ccccc2n1CC(=O)Nc1ccc(Br)cc1	158.02 um	> 10 µM
CCCCn1c(NN=C2C(=O)Nc3ccccc32)nc2c1c(=O)[nH]c(=O)n2C	172.53 um	> 10 µM
Cn1cnnc1SCC(=O)Nc1ccccc1C(F)(F)F	204.16 um	> 10 µM
COc1cc(OC)c(NC(=O)C2c3ccccc3C(=O)N(C)C2c2ccc(OC)c(OC)c2)cc1Cl (stereo not drawn)	165.85 um	> 9.13 µM
O=C1Nc2ccccc2C12Nc1ccccc1-c1nc3ccccc3n12 (stereo not drawn)	165.43 um	> 10 µM
COc1ccc(NC(=O)COc2ccccc2C(C)C)c(OC)c1	202.59 um	> 10 µM
CCCn1c(-c2cccc(Br)c2)nc2ccccc21	198.63 um	> 8.91 µM
Fc1ccc(Nc2nc(NCc3ccccc3)c3ccccc3n2)cc1	154.58 um	3.79 µM
